Test results from ChEMBL document CHEMBL3045650, “Design, synthesis, and 3D-QSAR analysis of novel 1,3,4-oxadiazol-2(3H)-ones as protoporphyrinogen oxidase inhibitors” (J Agric Food Chem, 2010).

These compounds were tested on Rumex acetosa (assay: Post-emergence herbicidal activity against Rumex acetosa assessed as growth inhibition at emulsified concentrate of 37.5 g/ai ha after 15 days by greenhouse test).
Format: functional

SMILES | inhibition (INH) [%]
CCOC(=O)C(C)Sc1nc2cc(-n3nc(C(C)(C)C)oc3=O)c(F)cc2s1 (stereo not given) | 95

These compounds were tested on Rumex acetosa (assay: Post-emergence herbicidal activity against Rumex acetosa assessed as growth inhibition at emulsified concentrate of 75 g/ai ha after 15 days by greenhouse test).
Format: functional

SMILES | inhibition (INH) [%]
CCOC(=O)C(C)Sc1nc2cc(-n3nc(C(C)(C)C)oc3=O)c(F)cc2s1 (stereo not given) | 95

These compounds were tested on Amaranthus retroflexus (assay: Post-emergence herbicidal activity against Amaranthus retroflexus assessed as growth inhibition at emulsified concentrate of 37.5 g/ai ha after 15 days by greenhouse test).
Format: functional
Procedure, shortened: (§1)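 Compounds were made up as 100 g/L emulsifiable concentrates in DMF with Tween-80, then diluted in water. About 20 seeds were sown 1-3 cm deep in pots and grown in a greenhouse at 15-30 °C and 50% relative humidity. Sprays were applied postemergence at the two-leaf stage. Untreated and DMF + Tween-80 solvent controls were included. Injury was scored visually 15 days after treatment, with three replicates per treatment.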

SMILES | inhibition (INH) [%]
CCOC(=O)C(C)Sc1nc2cc(-n3nc(C(C)(C)C)oc3=O)c(F)cc2s1 (stereo not given) | 60

What follows are compounds tested on Abutilon theophrasti (assay: Post-emergence herbicidal activity against Abutilon theophrasti (velvetleaf) assessed as growth inhibition at emulsified concentrate of 37.5 g/ai ha after 15 days by greenhouse test).
Format: functional

SMILES | inhibition (INH) [%]
CCOC(=O)C(C)Sc1nc2cc(-n3nc(C(C)(C)C)oc3=O)c(F)cc2s1 (stereo not given) | 80

The compounds below were run on Brassica juncea (assay: Post-emergence herbicidal activity against Brassica juncea assessed as growth inhibition at emulsified concentrate of 150 g/ai ha after 15 days by greenhouse test).
Format: functional
Procedure, shortened: (§2)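 About 20 seeds sown 1–3 cm deep, grown at 15–30 °C and 50% RH. Dicot seedlings sprayed postemergence at the two-leaf stage with a 100 g/L emulsifiable concentrate (DMF/Tween-80) diluted in water, 150 g ai/ha. Untreated and solvent controls included. Visual rating at 15 days, three replicates.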

SMILES | inhibition (INH) [%]
CCOC(=O)C(C)Sc1nc2cc(-n3nc(C(C)(C)C)oc3=O)c(F)cc2s1 (stereo not given) | 75

What follows are compounds tested on Polygonum humifusum (assay: Post-emergence herbicidal activity against Polygonum humifusum assessed as growth inhibition at emulsified concentrate of 150 g/ai ha after 15 days by greenhouse test).
Format: functional

SMILES | inhibition (INH) [%]
CCOC(=O)C(C)Sc1nc2cc(-n3nc(C(C)(C)C)oc3=O)c(F)cc2s1 (stereo not given) | 70

The compounds below were run on Cyperus iria (assay: Post-emergence herbicidal activity against Cyperus iria assessed as growth inhibition at emulsified concentrate of 37.5 g/ai ha after 15 days by greenhouse test).
Format: functional

SMILES | inhibition (INH) [%]
CCOC(=O)C(C)Sc1nc2cc(-n3nc(C(C)(C)C)oc3=O)c(F)cc2s1 (stereo not given) | 90

What follows are compounds tested on Eclipta prostrata (assay: Post-emergence herbicidal activity against Eclipta prostrata assessed as growth inhibition at emulsified concentrate of 75 g/ai ha after 15 days by greenhouse test).
Format: functional
Procedure, shortened: as §1

SMILES | inhibition (INH) [%]
CCOC(=O)C(C)Sc1nc2cc(-n3nc(C(C)(C)C)oc3=O)c(F)cc2s1 (stereo not given) | 85

Each compound was assayed on Brassica juncea (assay: Post-emergence herbicidal activity against Brassica juncea assessed as growth inhibition at emulsified concentrate of 37.5 g/ai ha after 15 days by greenhouse test).
Format: functional
Procedure, shortened: as §1

SMILES | inhibition (INH) [%]
CCOC(=O)C(C)Sc1nc2cc(-n3nc(C(C)(C)C)oc3=O)c(F)cc2s1 (stereo not given) | 70

These compounds were tested on Echinochloa crus-galli (assay: Post-emergence herbicidal activity against Echinochloa crus-galli (barnyard grass) assessed as growth inhibition at emulsified concentrate of 150 g/ai ha after 15 days by greenhouse test).
Format: functional
Procedure, shortened: (§3)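 About 20 seeds sown 1–3 cm deep, grown at 15–30 °C and 50% RH. Monocot seedlings sprayed postemergence at the one-leaf stage with a 100 g/L emulsifiable concentrate (DMF/Tween-80) diluted in water, 150 g ai/ha. Untreated and solvent controls included. Visual rating at 15 days, three replicates.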

SMILES | inhibition (INH) [%]
CCOC(=O)C(C)Sc1nc2cc(-n3nc(C(C)(C)C)oc3=O)c(F)cc2s1 (stereo not given) | 0

These compounds were tested on Cyperus iria (assay: Post-emergence herbicidal activity against Cyperus iria assessed as growth inhibition at emulsified concentrate of 75 g/ai ha after 15 days by greenhouse test).
Format: functional

SMILES | inhibition (INH) [%]
CCOC(=O)C(C)Sc1nc2cc(-n3nc(C(C)(C)C)oc3=O)c(F)cc2s1 (stereo not given) | 90

Each compound was assayed on Cyperus iria (assay: Post-emergence herbicidal activity against Cyperus iria assessed as growth inhibition at emulsified concentrate of 150 g/ai ha after 15 days by greenhouse test).
Format: functional

SMILES | inhibition (INH) [%]
CCOC(=O)C(C)Sc1nc2cc(-n3nc(C(C)(C)C)oc3=O)c(F)cc2s1 (stereo not given) | 100

The compounds below were run on Eclipta prostrata (assay: Post-emergence herbicidal activity against Eclipta prostrata assessed as growth inhibition at emulsified concentrate of 37.5 g/ai ha after 15 days by greenhouse test).
Format: functional
Procedure, shortened: as §1

SMILES | inhibition (INH) [%]
CCOC(=O)C(C)Sc1nc2cc(-n3nc(C(C)(C)C)oc3=O)c(F)cc2s1 (stereo not given) | 80

These compounds were tested on Polygonum humifusum (assay: Post-emergence herbicidal activity against Polygonum humifusum assessed as growth inhibition at emulsified concentrate of 37.5 g/ai ha after 15 days by greenhouse test).
Format: functional

SMILES | inhibition (INH) [%]
CCOC(=O)C(C)Sc1nc2cc(-n3nc(C(C)(C)C)oc3=O)c(F)cc2s1 (stereo not given) | 60

Each compound was assayed on Polygonum humifusum (assay: Post-emergence herbicidal activity against Polygonum humifusum assessed as growth inhibition at emulsified concentrate of 75 g/ai ha after 15 days by greenhouse test).
Format: functional

SMILES | inhibition (INH) [%]
CCOC(=O)C(C)Sc1nc2cc(-n3nc(C(C)(C)C)oc3=O)c(F)cc2s1 (stereo not given) | 70

Each compound was assayed on Brassica juncea (assay: Post-emergence herbicidal activity against Brassica juncea assessed as growth inhibition at emulsified concentrate of 75 g/ai ha after 15 days by greenhouse test).
Format: functional
Procedure, shortened: as §1

SMILES | inhibition (INH) [%]
CCOC(=O)C(C)Sc1nc2cc(-n3nc(C(C)(C)C)oc3=O)c(F)cc2s1 (stereo not given) | 70

These compounds were tested on Poa annua (assay: Post-emergence herbicidal activity against Poa annua assessed as growth inhibition at emulsified concentrate of 150 g/ai ha after 15 days by greenhouse test).
Format: functional
Procedure, shortened: as §3

SMILES | inhibition (INH) [%]
CCOC(=O)C(C)Sc1nc2cc(-n3nc(C(C)(C)C)oc3=O)c(F)cc2s1 (stereo not given) | 0

What follows are compounds tested on Eclipta prostrata (assay: Post-emergence herbicidal activity against Eclipta prostrata assessed as growth inhibition at emulsified concentrate of 150 g/ai ha after 15 days by greenhouse test).
Format: functional
Procedure, shortened: as §2

SMILES | inhibition (INH) [%]
CCOC(=O)C(C)Sc1nc2cc(-n3nc(C(C)(C)C)oc3=O)c(F)cc2s1 (stereo not given) | 95

The compounds below were run on Abutilon theophrasti (assay: Post-emergence herbicidal activity against Abutilon theophrasti (velvetleaf) assessed as growth inhibition at emulsified concentrate of 150 g/ai ha after 15 days by greenhouse test).
Format: functional

SMILES | inhibition (INH) [%]
CCOC(=O)C(C)Sc1nc2cc(-n3nc(C(C)(C)C)oc3=O)c(F)cc2s1 (stereo not given) | 100

Each compound was assayed on Digitaria sanguinalis (assay: Post-emergence herbicidal activity against Digitaria sanguinalis (hairy crabgrass) assessed as growth inhibition at emulsified concentrate of 150 g/ai ha after 15 days by greenhouse test).
Format: functional
Procedure, shortened: as §3

SMILES | inhibition (INH) [%]
CCOC(=O)C(C)Sc1nc2cc(-n3nc(C(C)(C)C)oc3=O)c(F)cc2s1 (stereo not given) | 50

What follows are compounds tested on Amaranthus retroflexus (assay: Post-emergence herbicidal activity against Amaranthus retroflexus assessed as growth inhibition at emulsified concentrate of 150 g/ai ha after 15 days by greenhouse test).
Format: functional
Procedure, shortened: as §2

SMILES | inhibition (INH) [%]
CCOC(=O)C(C)Sc1nc2cc(-n3nc(C(C)(C)C)oc3=O)c(F)cc2s1 (stereo not given) | 90

The compounds below were run on Abutilon theophrasti (assay: Post-emergence herbicidal activity against Abutilon theophrasti (velvetleaf) assessed as growth inhibition at emulsified concentrate of 75 g/ai ha after 15 days by greenhouse test).
Format: functional

SMILES | inhibition (INH) [%]
CCOC(=O)C(C)Sc1nc2cc(-n3nc(C(C)(C)C)oc3=O)c(F)cc2s1 (stereo not given) | 100

These compounds were tested against T1, Protoporphyrinogen oxidase (Homo sapiens, UniProt P50336) (assay: Inhibition of Homo sapiens (human) recombinant protoporphyrinogen oxidase expressed in Escherichia coli JM109 assessed as oxidation of protoporphyrinogen IX substrate by fluorescence assay).
T1 sequence (P50336 whole entry): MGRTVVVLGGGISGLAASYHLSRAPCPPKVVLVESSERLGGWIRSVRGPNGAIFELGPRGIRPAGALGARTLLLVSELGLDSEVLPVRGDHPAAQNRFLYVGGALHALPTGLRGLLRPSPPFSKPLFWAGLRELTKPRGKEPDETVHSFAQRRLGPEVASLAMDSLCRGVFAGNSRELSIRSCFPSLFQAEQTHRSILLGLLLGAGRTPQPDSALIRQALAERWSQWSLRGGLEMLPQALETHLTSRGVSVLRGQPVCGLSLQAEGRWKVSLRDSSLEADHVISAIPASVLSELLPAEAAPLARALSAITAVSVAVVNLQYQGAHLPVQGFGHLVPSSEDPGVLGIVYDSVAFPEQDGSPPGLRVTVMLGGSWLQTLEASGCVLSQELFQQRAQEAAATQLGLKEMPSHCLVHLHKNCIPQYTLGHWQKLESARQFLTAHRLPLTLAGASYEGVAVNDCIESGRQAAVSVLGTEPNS

Ki [µM] | SMILES
1.42 | CCOC(=O)C(C)Sc1nc2cc(-n3nc(C(C)(C)C)oc3=O)c(F)cc2s1 (stereo not given)

What follows are compounds tested on Rumex acetosa (assay: Post-emergence herbicidal activity against Rumex acetosa assessed as growth inhibition at emulsified concentrate of 150 g/ai ha after 15 days by greenhouse test).
Format: functional

SMILES | inhibition (INH) [%]
CCOC(=O)C(C)Sc1nc2cc(-n3nc(C(C)(C)C)oc3=O)c(F)cc2s1 (stereo not given) | 100

What follows are compounds tested on Amaranthus retroflexus (assay: Post-emergence herbicidal activity against Amaranthus retroflexus assessed as growth inhibition at emulsified concentrate of 75 g/ai ha after 15 days by greenhouse test).
Format: functional
Procedure, shortened: as §1

SMILES | inhibition (INH) [%]
CCOC(=O)C(C)Sc1nc2cc(-n3nc(C(C)(C)C)oc3=O)c(F)cc2s1 (stereo not given) | 60
